In all, about 360,000 compounds went through this assay and about 5,400 (1.5%) were called active. The full list was thinned out, with actives kept by preference. Unmarked numbers belong to inactive results.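 The calls were made as follows: active = inhibition above a per-plate cutoff, the mean inhibition of test compounds on that plate plus 3 SD (cut at about 49% in these data); inactive = the rest.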

In the experiment the target is Trace amine-associated receptor 1 (Homo sapiens) (UniProt Q96RJ0). Put plainly: human TAAR1 antagonists, primary screen, Fluo-8 calcium fluorescence, CHO RD-HGA16 cells (AID 624466).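 Also: 0% = DMSO plus EC80 beta-PEA response and 100% = DMSO alone without agonist.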 As to conditions: CHO RD-HGA16 TAAR1, Fluo-8 calcium fluorescence, antagonist; at 3 µM; stronger effect = higher value. In a few lines: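 Test system – hTAAR1-expressing CHO RD-HGA16 cells, Gα16-coupled · Also added – β-PEA at EC80 concentration, post-compound challenge · Compound – 3 µM, single point · Incubation – dye loading 75 min at 37 °C, then 30 min room temperature · Measured by – Fluo-8 intracellular calcium dye fluorescence, real-time kinetic reads · Benchmarks – vehicle and agonist controls · Replicates – singlicate, one well per test compound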
Sequence of Trace amine-associated receptor 1 (Homo sapiens) (Q96RJ0 whole entry, looked up, the tested form may be a part): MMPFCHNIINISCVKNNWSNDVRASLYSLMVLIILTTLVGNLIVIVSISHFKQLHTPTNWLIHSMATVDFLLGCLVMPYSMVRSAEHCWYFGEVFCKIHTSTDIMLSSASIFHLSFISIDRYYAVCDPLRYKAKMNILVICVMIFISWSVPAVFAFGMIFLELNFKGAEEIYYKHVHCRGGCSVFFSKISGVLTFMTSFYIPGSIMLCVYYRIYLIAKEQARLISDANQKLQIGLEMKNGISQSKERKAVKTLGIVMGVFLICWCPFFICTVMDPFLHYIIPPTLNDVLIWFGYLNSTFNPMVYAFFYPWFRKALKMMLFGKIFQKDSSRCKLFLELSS
Usually inhibition stands for the relative decrease from the control value, in per cent. Take `Cn1cnc2c1c(=O)n(Cc1c(Cl)cccc1Cl)c(=O)n2C`: the inhibition was -4.09%.
To `CC(C)C1Cc2[nH][nH]c(=O)c2C(c2ccc(Cl)cc2)O1` (stereo not drawn) belongs -21.6%; to `CCCCn1c(SCC(=O)N2CCCC2=O)nc2cc(S(N)(=O)=O)ccc21`, -16.1%; to `COc1ccc(CCNCc2c(-c3ccccc3)n(C)c3ccccc23)cc1`, 25%.
`Cc1cccc(C(=O)Nc2ccc(C(=O)/C=C/c3cccs3)cc2)c1`: the inhibition is 59.9% (active).
The figure for `CCOc1cc(-c2nc3cc(C)ccn3c2NCC2CCCO2)ccc1O` (stereo not drawn) is 24.7%.
The figure for `CN=C1SC(CC(=O)Nc2ccc(C(=O)O)cc2)C(=O)N1C` (stereo not drawn) is -12.5%.
The figure for `CC(=O)OC[C@@H]1CN(Cc2ccccc2)C[C@H](n2cnc3c(NCc4ccco4)ncnc32)O1` is -4.46%; for `CSc1ncnc2c1ncn2CC(=O)C1CCC2C3CCC4=CC(=O)CCC4(C)C3CCC12C` (stereo not drawn) it is 61.8% (active); for `COc1ccc(C(=O)C(OP(=O)(OC)OC)c2ccccc2OC)cc1` (stereo not drawn) it is -8.05%.
As for `CCOc1cc(N2CCOCC2)c(OCC)cc1NC(=O)COC(=O)[C@H](Cc1c[nH]c2ccccc12)NC(C)=O`, the inhibition was 22.1%.
The figure for `COc1ccc2[nH]c(C(=O)N/N=C/c3cc(OC)c(OC)c(OC)c3)cc2c1` is 50.5% (active); for `Cc1ccc(C)c(OCCC(=O)OCC(=O)NC(=O)NCc2ccccc2)c1` it is -20.1%.
On to `Cc1cc(Br)cn2c(Cc3ccccc3C(F)(F)F)c(-c3ccc(C#N)cc3)nc12`, for which the inhibition was 3.16%.
To `C=CCNC(=O)c1cc2nc(C3CC3)cc(C(F)F)n2n1` belongs 7.57%.
The figure for `COc1cc(OC)c(C(=O)NNC(=O)c2ccc(NS(=O)(=O)c3cccs3)cc2)cc1OC` is -17.5%.
To `C[C@@H]1CN([C@@H](C)CO)S(=O)(=O)c2ccc(C#Cc3cccc(F)c3)cc2O[C@H]1CN(C)S(=O)(=O)c1cn(C)cn1` belongs 68.3% (active).
For the compound `Cc1cc(OC(=O)NCCc2ccc(F)cc2)ccc1F`, the inhibition is -10.5%.
The figure for `CC1Cc2[nH][nH]c(=O)c2C(C2CC2)O1` (stereo not drawn) is -0.95%; for `Cc1cccc(N2CCN(Cc3nc(C4CC4)no3)CC2)n1` it is -31.7%; for `CC(NCC(=O)Nc1cc(Cl)cc(Cl)c1)c1ccccc1` (stereo not drawn) it is 3.33%.
To `CN(CCO)C(=O)c1nc[nH]c1C(=O)N(C)Cc1ccccc1` belongs -10.4%; to `Nc1c(NCCc2ccccc2)c2ccccc2oc1=O`, 66.7% (active).
On to `CSc1ncnc2c1ncn2CCCNCC1CCCCC1`, for which the inhibition is -17.2%.
To `CN1CCN(C(=O)c2ccc(NS(=O)(=O)c3ccccc3)cc2)CC1` belongs -8.92%; to `O=C(NC1CC1)C1=C[C@H](c2c[nH]c3ccccc23)C[C@H](OCc2ccc(CO)cc2)O1`, -9.17%.
Consider `COC(=O)C1=C(C)N(Cc2cccc(C(F)(F)F)c2)C(=NCc2ccccc2)NC1c1ccccc1C(F)(F)F` (stereo not drawn), for which the inhibition is -4.18%.
The figure for `Nc1nonc1-n1nnc(C(=O)N/N=C/c2c[nH]c3ccccc23)c1-c1ccccc1` is 59% (active); for `O=C(O)Cn1cnc2c(NCc3ccccc3)ncnc21` it is -23.5%.
For the compound `Cc1ccc2nc(-c3ccc(NC(=O)c4cccnc4)cc3)oc2c1`, the inhibition is 45.9%.
The figure for `O=C(C1CCCN(S(=O)(=O)c2ccccc2)C1)N1CCN(c2ccc(F)cc2)CC1` (stereo not drawn) is -6.96%; for `O=C(Nc1cccc(NC(=O)N2CCN(c3ccccc3)CC2)c1)N1CCN(c2ccccc2)CC1` it is 53.4% (active).
To `C/C(N)=C(/C#N)C(=O)COC(=O)c1cc(-c2ccc(C)cc2)nc2ccccc12` belongs -4.69%; to `COc1ccc(NC(=O)c2cc(-c3cc(OC)c(OC)c(OC)c3)nc3ccccc23)c(OC)c1`, 3.05%.
For `Cc1[nH]c2ccccc2c1C(=O)c1cc([C@H](NC(=O)OC(C)(C)C)C(C)C)sc1N`, the inhibition is -5.4%.
To `CCC(=O)N1Cc2cc(C(=O)NCc3cccc(F)c3)nc(-c3cccc(C4=CCCC4)c3)c2[C@H]1CCO` belongs -2.34%; to `Cc1cccc(NC(=O)c2nc[nH]c2C(=O)NCC(=O)OCc2ccccc2)c1`, 64% (active).
The figure for `COc1ccc(NC(=O)CCS(=O)(=O)c2cc3c(cc2Cl)NC(=O)CO3)cc1OC` is -9.29%; for `Cc1cccc(C(=O)Nc2ccc(Oc3cnccn3)cc2)c1` it is -6.75%.
Regarding `Cc1ccc(-n2c(C)cc(/C=N\NC(=O)CC(=O)NC(C)C)c2C)cc1`, the inhibition is 97.7% (active).
The figure for `Cc1cc(Cl)ccc1OCCCC(=O)NCc1ccncc1` is 3.15%; for `OC(c1ccccc1)(c1ccccc1)C1CCN(CCCOc2ccc(-c3ccsc3)cc2)CC1` it is 51.2% (active).
To `CCCCOCC1CN(CCCC)S(=O)(=O)c2c(Oc3ccc(F)cc3)cccc2O1` (stereo not drawn) belongs 30.2%; to `CC(C)CN1C(=O)CN(S(C)(=O)=O)CC1(C)C(=O)NCc1ccccc1` (stereo not drawn), -16.9%; to `CC1CCCN(C(C(=O)Nc2ccc(C(C)C)cc2)c2ccc3c(c2)OCO3)C1` (stereo not drawn), -12.3%.
As to `O=c1[nH]c(-c2ccccc2)cn1C1CCN(Cc2ccc(-c3nc4ccc(F)cc4nc3-c3ccccc3)cc2)CC1`, the inhibition is 9.33%.
The figure for `Brc1ccc(COCCc2cn(Cc3ccccc3)c3ccccc23)cc1` is -22%.
The figure for `COc1ccccc1NC(=O)/C=C/C(N)=O` is -1.16%.
The figure for `CSCCC(NC(=O)COc1ccccc1)C(=O)OCCOc1ccc(Br)cc1` (stereo not drawn) is 55.7% (active); for `O=C(NN1C(=O)C2C3C=CC(C4CC34)C2C1=O)c1ccc(Cl)cc1` (stereo not drawn) it is 1.86%; for `Cc1cccc(NC(=O)c2ccc(S(=O)(=O)N(C)c3ccccc3)cc2)n1` it is 27.4%.
As to `COC(=O)[C@@]1(Cc2ccc(F)cc2)[C@H]2c3cc(C(=O)N4CCCC4)n(Cc4ccc(OC(F)(F)F)cc4)c3C[C@H]2CN1C(=O)c1ccccc1`, the inhibition was -23%.
The figure for `COC(=O)Cc1nnn2c1[C@H](C)[C@H](c1ccccc1[N+](=O)[O-])OCC2` is 51.6% (active).
With `COc1cccc(-c2cc(CNC(=O)[C@@H](Cc3ccccc3)NC(=O)[C@H]3O[C@@H](n4cnc(C(N)=O)n4)[C@H](O)[C@@H]3O)no2)c1`, the inhibition was -23.1%.
In the case of `COC(=O)[C@]12C[C@H](CC(=O)NCCCCc3ccccc3)C(=O)N(Cc3ccc4c(c3)OCO4)C1=C[C@H](C(C)(C)C)O[C@@H]2C`, the inhibition is -5.78%.
To `Cn1nnc(NC(=S)NC(=O)c2ccccc2)n1` belongs -35%.
Consider `CC(C)CC1C(=O)N(Cc2cn(CC3CCCCC3)nn2)CCS(=O)(=O)N1Cc1ccc(-c2ccc(Cl)cc2)cc1` (stereo not drawn), for which the inhibition was -15.1%.
To `COc1ccc(OCC(O)CNC(=O)Nc2ccc(Cl)cc2)cc1` (stereo not drawn) belongs 12.9%; to `COc1ccc(S(=O)(=O)N(CC(=O)NCc2ccco2)c2ccc(F)cc2)cc1`, 57.5% (active); to `CC(=O)NC(=S)NNC(=O)c1ccc(Br)cc1`, 25.8%.
The figure for `Cc1ccc(SCC(=O)Nc2ccc3c(c2)OCCO3)cc1` is -11.4%.
The figure for `O=C(N/C(=C\c1ccc([N+](=O)[O-])cc1)C(=O)N1CCCCC1)c1ccco1` is 9.56%; for `O=C(COC(=O)c1ccc(S(=O)(=O)N2CCc3ccccc3C2)cc1)NC(=O)NCc1ccco1` it is 0.28%.
For the compound `C[C@@H](CN1C2=NC[C@@H](Cc3ccccc3)N2C[C@H]1Cc1ccc(O)cc1)NC(=O)CCC1CCCCC1`, the inhibition was -6.17%.
The figure for `O=C(/C=C(O)/C=C/c1ccc(O)cc1)/C=C/c1ccc(O)cc1` is 68.2% (active); for `COc1ccc(CNS(=O)(=O)c2cc(Br)ccc2Br)cc1` it is -2.96%; for `COCc1cc(=O)[nH]c(SC)n1` it is -6.85%.
In the case of `COc1ccc(CCNC(=O)COC(=O)Cc2ccccc2F)cc1`, the inhibition was -11.5%.
To `CCNS(=O)(=O)c1ccc(CCC(=O)N2CCN(c3ccc(OC)cc3)CC2)cc1` belongs 8.27%; to `O=S(=O)(c1cccs1)N1CCCc2nc(-c3ccc(Br)cc3)ccc21`, 58% (active).
The figure for `CCCCN(C(=O)c1cccc(N2C(=O)c3ccccc3C2=O)c1)c1c(N)n(CCCC)c(=O)[nH]c1=O` is 5.52%.
To `Cc1cccc(C(=O)OCC(=O)Nc2sccc2C(N)=O)c1C` belongs -21.5%.
As to `Cc1ccc(Sc2ccc(NC(=O)c3ccc(F)cc3)cc2C#N)cc1`, the inhibition is 47.8%.
To `CC(C)(C)n1nc2c(c1NC(=O)c1ccc(S(=O)(=O)N3CCCC3)cc1)CS(=O)C2` (stereo not drawn) belongs 4.79%.
As for `COc1cccc(N2CCN(CC(=O)Nc3ccnn3C3CCCC3)CC2)c1`, the inhibition is 10.4%.
The figure for `Cc1ccc(C2CC(c3cccc(NS(C)(=O)=O)c3)=NN2S(C)(=O)=O)cc1` (stereo not drawn) is 0.27%; for `CN(C)S(=O)(=O)c1ccc(C(=O)NCCN=C2NS(=O)(=O)c3ccccc32)cc1` it is -8.85%.
The figure for `Cc1cc(C(=O)N2CCN(c3ccccn3)CC2)c(C)o1` is 1.13%; for `O=C1NC[C@@H](c2ccccc2)OC(=O)[C@H](Cc2ccc(F)cc2)CC/C=C/C[C@H]1CC(=O)N(CCO)Cc1ccccc1` it is 74% (active).
For the compound `CCOCCn1c(-c2ccccc2)nc2ccccc21`, the inhibition was -32.8%.
In the case of `Cc1cccc(C)c1NC(=O)COC(=O)c1c(C)nn(-c2ccccc2)c1C`, the inhibition is -6.4%.
For `CC(NC(=O)c1ccccc1)C(=O)OCC(=O)Nc1cccc(S(=O)(=O)N2CCCC2)c1` (stereo not drawn), the inhibition is -4.21%.
In the case of `C=CCn1c(SCc2c(C(=O)OC)sc(N)c2C(=O)OC)nnc1-c1ccc(Cl)cc1`, the inhibition was 34.7%.
Regarding `O=C(NCCc1ccc(F)cc1)c1ccc(S(=O)(=O)N2CCCCC2)cc1`, the inhibition was -0.8%.
For the compound `C[C@H]1CN([C@@H](C)CO)S(=O)(=O)c2ccc(-c3cccc(F)c3)cc2O[C@@H]1CN(C)C`, the inhibition is -12.6%.
For `CCCCc1c(-c2ccc(Cl)cc2)ncn1CCc1ccccc1OC`, the inhibition was 49.6% (active).
The figure for `COc1ccc(NS(=O)(=O)c2ccc(N3CCOCC3)c(NC(=O)/C=C/C(=O)O)c2)cc1` is -2.93%; for `Cc1ccc(S(=O)(=O)N2CC3C(=O)C[C@@H](c4ccccc4Cl)N(S(=O)(=O)c4ccc(C)cc4)C3CC2c2ccccc2)cc1` (stereo partly drawn) it is 2.68%.

The record behind these values is PubChem BioAssay AID624466 (The Scripps Research Institute Molecular Screening Center, 2012).
